# Test results as given in ChEMBL document CHEMBL3124769, “Synthesis and antitumor activities of novel dipeptide derivatives derived from dehydroabietic acid” (Bioorg Med Chem Lett, 2014).
# Activity calls are given as the source filed them. The rule behind the calls is not given here.
# Experiments:
# HCT-116 = test: Cytotoxicity against human HCT116 cells after 48 hrs by MTT assay; assay type: functional, cell-based; conditions: HCT-116, 48 h
# Summary of the method: (§1)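 Cells from the six lines were plated and left to adhere for 24 h. They were then exposed to compounds at 100 to 0.01 µM for 48 h. After that the medium was replaced with complete medium and viability was read by MTT. IC50 came from the concentration series, and each experiment was done three times.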
# HepG2 = test: Cytotoxicity against human HepG2 cells after 48 hrs by MTT assay; assay type: functional, cell-based; conditions: HepG2, 48 h; summary of the method: as §1
# [1] = Cytotoxicity against human Bel7404 cells after 48 hrs by MTT assay; assay type: functional, cell-based; conditions: BEL-7404, 48 h; summary of the method: as §1
# SK-OV-3 = test: Cytotoxicity against human SKOV3 cells after 48 hrs by MTT assay; assay type: functional, cell-based; conditions: SK-OV-3, 48 h; summary of the method: as §1
# NCI-H460 = test: Cytotoxicity against human NCI-H460 cells after 48 hrs by MTT assay; assay type: functional, cell-based; conditions: NCI-H460, 48 h; summary of the method: as §1
# HeLa [2] = test: Cytotoxicity against human HeLa cells after 48 hrs by MTT assay; assay type: functional, cell-based; summary of the method: as §1
# HeLa [3] = test: Induction of apoptosis in human HeLa cells assessed as release of mitochondrial cytochrome c into cytosol at 5 to 10 uM after 12 hrs by fluorescence microscopic analysis; assay type: functional, cell-based
# HeLa [4] = test: Induction of apoptosis in human HeLa cells assessed as DNA fragmentation at 10 uM after 12 to 24 hrs by TUNEL assay; assay type: functional, cell-based
# Summary of the method: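 After 12 and 24 h at 10 µM, HeLa cells (untreated 24 h control) were fixed in 4% paraformaldehyde and permeabilized with 0.1% Triton X-100. Fragmented DNA 3′-ends were labeled with FITC-dUTP using a TUNEL kit. Cells were imaged by fluorescence microscopy at 488 nm excitation and 530 nm emission.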
# HeLa [5] = test: Induction of apoptosis in human HeLa cells assessed as apoptotic ratio at 10 uM after 12 hrs using annexin V/propidium iodide staining by flow cytometry (reference value: 2.3%); assay type: functional
# Summary of the method: (§2)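 HeLa cells were treated at 5 or 10 µM for 12 h, with untreated cells run alongside for 12 h. Cells were washed in cold PBS and resuspended in binding buffer. They were stained with Annexin V-FITC, then PI, for 20 min in the dark and run on a flow cytometer. Quadrants: Q2 necrotic/late apoptotic, Q3 normal, Q4 early apoptotic. Apoptosis ratio = early + late.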
# HeLa [6] = test: Induction of apoptosis in human HeLa cells assessed as activation of caspase 3/9 by spectrophotometry analysis; assay type: functional, cell-based; conditions: TDE = time-dependent effect
# Summary of the method: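 Caspase-3 and caspase-9 activities in treated HeLa cells were measured spectrophotometrically at time points from 3 to 24 h and compared with untreated controls.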
# HeLa [7] = test: Induction of apoptosis in human HeLa cells assessed as necrotic cells at 10 uM after 12 hrs using annexin V/propidium iodide staining by flow cytometry (reference value: 2.1%); assay type: functional; summary of the method: as §2
# HeLa [8] = test: Induction of apoptosis in human HeLa cells assessed as apoptotic ratio at 5 uM after 12 hrs using annexin V/propidium iodide staining by flow cytometry (reference value: 2.3%); assay type: functional; summary of the method: as §2
# HeLa [9] = test: Induction of apoptosis in human HeLa cells after 12 hrs using annexin V/propidium iodide staining by flow cytometry; assay type: functional, cell-based; summary of the method: as §2
# HeLa [10] = test: Induction of apoptosis in human HeLa cells assessed as apoptotic morphology at 10 uM after 12 to 24 hrs by Hoechst 33258 staining; assay type: functional, cell-based
# Summary of the method: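 HeLa cells on coverslips were treated at 10 µM for 12 and 24 h, with an untreated 24 h control. They were fixed in 4% paraformaldehyde for 10 min, washed in PBS, stained with Hoechst 33258 for 5 min and washed again. Nuclei were viewed under fluorescence at 350 nm excitation and 460 nm emission.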
# HeLa [11] = test: Induction of apoptosis in human HeLa cells at 10 uM after 12 to 24 hrs by acridine orange/ethidium bromide staining; assay type: functional, cell-based
# Summary of the method: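 HeLa cells were seeded at 5×10⁴ cells/mL on coverslips and fed fresh medium with 10% FBS. They were treated at 10 µM for 12 and 24 h, with an untreated 24 h control. Coverslips were inverted onto AO/EB stain and examined by fluorescence microscopy. Scoring: green = live, green-yellow = early apoptotic, orange = late apoptotic/necrotic.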
# HeLa [12] = test: Induction of apoptosis in human HeLa cells assessed as change in mitochondrial membrane potential at 10 uM after 12 to 24 hrs by JC-1 staining; assay type: functional, cell-based
# Summary of the method: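 HeLa cells were exposed at 10 µM for 12 and 24 h, with an untreated 24 h control, then stained with JC-1. Monomers were excited at 514 nm (read 515–545 nm, green) and aggregates at 585 nm (read 570–600 nm, red). Depolarization was taken as a rise in the green/red intensity ratio.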
# HeLa [13] = test: Induction of apoptosis in human HeLa cells assessed as release of ROS at 5 to 10 uM after 12 hrs by fluorescence microscopic analysis; assay type: functional, cell-based
# Summary of the method: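 HeLa cells were given 5 or 10 µM for 12 h, with an untreated control handled the same way. Intracellular ROS was visualized by fluorescence microscopy using the probe 2,7-dichlorofluorescein diacetate.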
# HeLa [14] = test: Induction of apoptosis in human HeLa cells assessed as necrotic cells at 5 uM after 12 hrs using annexin V/propidium iodide staining by flow cytometry (reference value: 2.1%); assay type: functional; summary of the method: as §2
# HeLa [15] = test: Induction of apoptosis in human HeLa cells assessed as early apoptotic cells at 10 uM after 12 hrs using annexin V/propidium iodide staining by flow cytometry (reference value: 3.8%); assay type: functional; summary of the method: as §2
# HeLa [16] = test: Induction of apoptosis in human HeLa cells assessed as early apoptotic cells at 5 uM after 12 hrs using annexin V/propidium iodide staining by flow cytometry (reference value: 3.8%); assay type: functional; summary of the method: as §2
# HeLa [17] = test: Induction of apoptosis in human HeLa cells assessed as DNA fragmentation at 5 to 15 uM after 24 hrs by agarose gel electrophoresis analysis; assay type: functional, cell-based
# Summary of the method: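 HeLa cells were exposed for 24 h at 5, 10 or 15 µM alongside untreated cells. Total cellular DNA was extracted and run on agarose gel electrophoresis to look for a nucleosome-sized ladder (~180–200 bp fragments).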
Compound,IC50 (HCT-116) [µM],IC50 (HepG2) [µM],IC50 [1] [µM],IC50 (SK-OV-3) [µM],IC50 (NCI-H460) [µM],IC50 (HeLa [2]) [µM],also measured
CC(C)c1ccc2c(c1)CC[C@H]1[C@](C)(C(=O)N[C@H](Cc3ccccc3)C(=O)Nc3cccc(Cl)c3)CCC[C@]21C,45.9,24.7,23.8,30.6,26.3,13.1,–
CC(C)c1ccc2c(c1)CC[C@H]1[C@](C)(C(=O)N[C@H](Cc3ccccc3)C(=O)Nc3ccc(Br)cc3)CCC[C@]21C,35.3,34.6,16.9,28.7,28.7,15.2,–
COc1cccc(NC(=O)[C@@H](Cc2ccccc2)NC(=O)[C@]2(C)CCC[C@]3(C)c4ccc(C(C)C)cc4CC[C@@H]23)c1,35.8,29.5,38.5,30.5,40.4,25.8,–
CC(C)c1ccc2c(c1)CC[C@H]1[C@](C)(C(=O)N[C@H](Cc3ccccc3)C(=O)Nc3ccc(C(F)(F)F)cc3)CCC[C@]21C,27.4,21.6,36.1,36.3,28.9,10.5,–
Cc1ccc(NC(=O)[C@@H](Cc2ccccc2)NC(=O)[C@]2(C)CCC[C@]3(C)c4ccc(C(C)C)cc4CC[C@@H]23)cc1Cl,32.3,36.9,41.2,37.8,26.1,10.1,–
Cc1ccc(NC(=O)[C@@H](Cc2ccccc2)NC(=O)[C@]2(C)CCC[C@]3(C)c4ccc(C(C)C)cc4CC[C@@H]23)cc1C,32.1,42.8,48.2,51.8,37,14.3,–
CC(C)c1ccc2c(c1)CC[C@H]1[C@](C)(C(=O)N[C@H](Cc3ccccc3)C(=O)Nc3ccc(F)c(Cl)c3)CCC[C@]21C,39.3,32.9,26.1,30.5,26.8,11.1,–
CC(C)c1ccc2c(c1)CC[C@H]1[C@](C)(C(=O)N[C@H](Cc3ccccc3)C(=O)Nc3cccc([N+](=O)[O-])c3)CCC[C@]21C,27.4,25.3,27.1,20.1,32.8,12.8,–
CC(C)c1ccc2c(c1)CC[C@H]1[C@](C)(C(=O)N[C@H](Cc3ccccc3)C(=O)Nc3ccc(Cl)c(Cl)c3)CCC[C@]21C,40.9,20.4,44.7,33.1,27,28.8,–
COc1ccc(OC)c(NC(=O)[C@@H](Cc2ccccc2)NC(=O)[C@]2(C)CCC[C@]3(C)c4ccc(C(C)C)cc4CC[C@@H]23)c1,36.8,38.1,56.3,53.8,27.4,19.3,–
CC(C)c1ccc2c(c1)CC[C@H]1[C@](C)(C(=O)N[C@H](Cc3ccccc3)C(=O)Nc3ccccc3Cl)CCC[C@]21C,25.5,25.3,15.8,13.5,15.2,10.3,–
CC(C)c1ccc2c(c1)CC[C@H]1[C@](C)(C(=O)N[C@H](Cc3ccccc3)C(=O)Nc3cccc(Br)c3)CCC[C@]21C,44.1,22.9,19.9,38.8,33.3,25.1,–
CC(C)c1ccc2c(c1)CC[C@H]1[C@](C)(C(=O)N[C@H](Cc3ccccc3)C(=O)Nc3ccccc3)CCC[C@]21C,30.3,27.7,16.7,27.4,28.2,18.9,–
CC(C)c1ccc2c(c1)CC[C@H]1[C@](C)(C(=O)N[C@H](Cc3ccccc3)C(=O)Nc3cccc(F)c3)CCC[C@]21C,34.8,23.9,27.4,33.9,26.1,13.9,–
CC(C)c1ccc2c(c1)CC[C@H]1[C@](C)(C(=O)N[C@H](Cc3ccccc3)C(=O)Nc3ccc(Cl)cc3)CCC[C@]21C,37.8,26.3,33.6,26.3,15.8,12.2,–
CC(C)c1ccc2c(c1)CC[C@H]1[C@](C)(C(=O)N[C@H](Cc3ccccc3)C(=O)Nc3cc(Cl)ccc3Cl)CCC[C@]21C,24.1,23.4,31,21.6,15.8,14.9,–
Cc1cccc(NC(=O)[C@@H](Cc2ccccc2)NC(=O)[C@]2(C)CCC[C@]3(C)c4ccc(C(C)C)cc4CC[C@@H]23)c1,32.5,26.9,34.6,29.8,32.4,18.2,–
O=c1[nH]cc(F)c(=O)[nH]1 [FLUOROURACIL],24.4,27,26.8,–,36,80.5,–
COc1ccc(NC(=O)[C@@H](Cc2ccccc2)NC(=O)[C@]2(C)CCC[C@]3(C)c4ccc(C(C)C)cc4CC[C@@H]23)cc1,15.7,12.4,15.3,23.8,17.2,4.94,Activity (HeLa [3]): Active; Activity (HeLa [4]): Active; Activity (HeLa [5]): 33.7%; Activity (HeLa [6]): tde; Activity (HeLa [7]): 14.5%; Activity (HeLa [8]): 12.6%; Activity (HeLa [9]): Dose-dependent effect; Activity (HeLa [10]): Active; Activity (HeLa [11]): Active; Activity (HeLa [12]): Active; Activity (HeLa [13]): Active; Activity (HeLa [14]): 3.2%; Activity (HeLa [15]): 19.2%; Activity (HeLa [16]): 9.4%; Activity (HeLa [17]): Active
CC(C)c1ccc2c(c1)CC[C@H]1[C@](C)(C(=O)O)CCC[C@]21C [DEHYDROABIETIC ACID],35.2,76.8,34.7,75,80.5,29.4,–
CC(C)c1ccc2c(c1)CC[C@H]1[C@](C)(C(=O)N[C@H](Cc3ccccc3)C(=O)Nc3ccc(F)cc3)CCC[C@]21C,27.4,27.1,21,20.1,22.8,10.8,–
